Reference: ChEMBL document CHEMBL3877272, “Synthesis and anti-mitotic activity of 6,7-dihydro-4H-isothiazolo[4,5-b]pyridin-5-ones: In vivo and cell-based studies” (Eur J Med Chem, 2017)
Calls of active or inactive are those of the source.

Key:
Paracentrotus lividus [1] = experiment: Antimitotic activity in sea urchin embryo assessed as cleavage arrest exposed 8 to 15 mins after fertilization 45 to 55 mins before first mitotic cycle completion measured at 2.5 to 5.5 hrs post dose; format: functional
Summary of the method: (§1)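 Paracentrotus lividus eggs, fertilized in filtered seawater, cultured as monolayer (up to 2000 embryos/mL) at room temperature. Exposed 8–15 min post-fertilization to 2-fold decreasing concentrations (DMSO stock diluted in EtOH; final DMSO ≤0.05%, EtOH ≤1%). Cleavage alteration scored at 8-cell, arrest at early blastula stage (2.5–5.5 h). Effective threshold concentration reported; duplicate measurements.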

[2] = Antiproliferative activity against human NCI60 cells at 10 uM after 48 hrs by SRB assay relative to control; format: functional; settings: NCI60, 48 h, read-out: GI
Paracentrotus lividus [3] = experiment: Antimitotic activity in sea urchin free-swimming blastulae assessed as microtubule destabilization by measuring embryo spinning exposed 8 to 10 hrs after fertilization measured after 15 mins to 20 hrs; format: functional, Blastula
Summary of the method: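 Free-swimming P. lividus blastulae just after hatching (8–10 h post-fertilization) from same culture, exposed in seawater to 2-fold decreasing concentrations (DMSO stock diluted in EtOH). Settling to well bottom with rapid spinning around animal-vegetal axis scored by light microscopy over 15 min–20 h. Effective threshold concentration; duplicate measurements.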

Paracentrotus lividus [4] = experiment: Antimitotic activity in sea urchin embryo assessed as cleavage alteration exposed 8 to 15 mins after fertilization 45 to 55 mins before first mitotic cycle completion measured at 2.5 to 5.5 hrs post dose; format: functional; summary of the method: as §1
[5] = Antiproliferative activity against human TOV112D cells measured after 96 hrs by Celltiter-Glo assay; format: functional, cell-based
Summary of the method: (§2)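 Cells plated 24 h, then treated 96 h with 0.1% DMSO or concentrations […]; growth by CellTiter-Glo luminescence, normalized to DMSO control; IC50 from dose–response curves by logistic nonlinear regression; mean of three independent experiments.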

[6] = Antiproliferative activity against human OVCAR8 cells measured after 3 to 4 days by Celltiter-Glo luminescent cell viability assay; format: functional; settings: OVCAR-8
[7] = Antiproliferative activity against human NCI-H1975 cells measured after 96 hrs by Celltiter-Glo assay; format: functional, cell-based; settings: NCI-H1975, 96 h; summary of the method: as §2
[8] = Antiproliferative activity against human MDA-MB-DYT2 cells measured after 96 hrs by Celltiter-Glo assay; format: functional, cell-based; summary of the method: as §2
[9] = Antiproliferative activity against human Caov3 cells measured after 96 hrs by Celltiter-Glo assay; format: functional, cell-based; settings: Caov-3, 96 h; summary of the method: as §2
[10] = Antiproliferative activity against human MDA-MB-435 cells measured after 96 hrs by Celltiter-Glo assay; format: functional, cell-based; settings: MDA-MB-435, 96 h; summary of the method: as §2
[11] = Antiproliferative activity against human MDA-MB-231 cells measured after 96 hrs by Celltiter-Glo assay; format: functional, cell-based; settings: MDA-MB-231, 96 h; summary of the method: as §2
[12] = Antiproliferative activity against human NCI60 cells measured after 48 hrs by SRB assay; format: functional; settings: NCI60, 48 h
[13] = Antiproliferative activity against human NCI/ADR-RES cells measured after 3 to 4 days by Celltiter-Glo luminescent cell viability assay; format: functional
[14] = Antiproliferative activity against human MDA-MB-468 cells measured after 96 hrs by Celltiter-Glo assay; format: functional, cell-based; settings: MDA-MB-468, 96 h; summary of the method: as §2
[15] = Antiproliferative activity against human MDA-MB-435 cells measured after 48 hrs by SRB assay; format: functional, cell-based; settings: MDA-MB-435, 48 h
[16] = Antiproliferative activity against human MDA-MB-468 cells measured after 48 hrs by SRB assay; format: functional, cell-based; settings: MDA-MB-468, 48 h
Paracentrotus lividus [17] = experiment: In vivo microtubule destabilizing activity in sea urchin embryo assessed as tuberculate egg formation exposed 8 to 15 mins after fertilization 45 to 55 mins before first mitotic cycle completion measured at 2.5 to 5.5 hrs post dose; format: functional
Summary of the method: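 Paracentrotus lividus eggs from KCl-induced spawning, fertilized and cultured in filtered seawater at room temperature, up to 2000 embryos/mL. Compounds came from 10 mM DMSO stocks diluted 10-fold in 96% EtOH; tolerated solvent limits were 0.05% DMSO and 1% EtOH. Eggs were exposed to 2-fold decreasing concentrations and scored by light microscopy. The result is the effective threshold concentration, measured in duplicate.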

[18] = Solubility in seawater assessed as micro-crystal formation at 4 uM by light microscopy; format: physicochemical
Summary of the method: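 Compound from 10 mM DMSO stock diluted 10-fold in 96% EtOH, added to seawater with sea urchin embryos; microcrystal formation checked by light microscopy.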

| Structure (SMILES) | EC (Paracentrotus lividus [1]) [µM] | inhibition of growth at 10 µM [2] [%] | EC (Paracentrotus lividus [3]) [µM] | EC (Paracentrotus lividus [4]) [µM] | further results |
| --- | --- | --- | --- | --- | --- |
| COc1ccc(-c2nsc3c2NC(=O)CC3c2cccc(Cl)c2)cc1OC (stereo not given) | >4 | 14 | >4 | 2 |  |
| COc1cc(C2CC(=O)Nc3c(-c4ccc(Cl)cc4)nsc32)c(OC)c2c1OCO2 (stereo not given) | >4 | 7.66 | >4 | >4 |  |
| COc1ccc(-c2nsc3c2NC(=O)CC3c2cccc(Cl)c2)cc1 (stereo not given) | 0.1 |  | 0.1 | 0.01 | IC50 [5]: 1270 nM; GI50 [6]: 2.92 µM; IC50 [7]: > 2000 nM; IC50 [8]: > 2000 nM; IC50 [9]: 1300 nM; IC50 [10]: 792 nM; IC50 [11]: 1620 nM; GI50 [12]: 1740 nM; GI50 [13]: 562 nM; IC50 [14]: 752 nM; IC50 [15]: 749 nM; IC50 [16]: 174 nM |
| COc1ccc(-c2nsc3c2NC(=O)CC3c2ccc(F)cc2)cc1 (stereo not given) | 0.05 |  | 0.1 | 0.01 | IC50 [5]: > 2000 nM; GI50 [6]: 4.01 µM; IC50 [7]: > 2000 nM; IC50 [8]: > 2000 nM; IC50 [9]: > 2000 nM; IC50 [10]: 1820 nM; IC50 [11]: > 2000 nM; GI50 [12]: 3020 nM; GI50 [13]: 2110 nM; IC50 [14]: 1850 nM; IC50 [15]: 440 nM; IC50 [16]: 2350 nM |
| COc1cc(C2CC(=O)Nc3c(-c4cccc(F)c4)nsc32)c(OC)c2c1OCO2 (stereo not given) | >4 |  | >4 | >4 |  |
| COc1cc(C2CC(=O)Nc3c(-c4cccc(F)c4)nsc32)cc2c1OCO2 (stereo not given) | >4 | 4.4 | >4 | 4 |  |
| O=C1CC(c2cccc(Cl)c2)c2snc(-c3ccc(F)cc3)c2N1 (stereo not given) | 4 | 15.6 | >4 | 1 |  |
| COc1ccc(C2CC(=O)Nc3c(-c4cccc(F)c4)nsc32)cc1 (stereo not given) | >4 | 5.3 | >4 | 2 |  |
| O=C1CC(c2cccc(Cl)c2)c2snc(-c3cccc(F)c3)c2N1 (stereo not given) | 4 |  | >4 | 1 |  |
| COc1cc(C2CC(=O)Nc3c(-c4ccccc4)nsc32)c(OC)c(O)c1O (stereo not given) | >4 |  | >4 | >4 |  |
| COc1ccc(-c2nsc3c2NC(=O)CC3c2cc3c(c(OC)c2OC)OCO3)cc1 (stereo not given) | 2 | 26.9 | >5 | 0.2 | Activity (Paracentrotus lividus [17]): Active |
| COc1ccc(-c2nsc3c2NC(=O)CC3c2cc(OC)c(O)c(O)c2OC)cc1 (stereo not given) | 2 |  | >5 | 1 |  |
| COc1ccc(-c2nsc3c2NC(=O)CC3c2ccc(Cl)cc2)cc1 (stereo not given) | 0.2 | 15.7 | 1 | 0.1 |  |
| O=C1CC(c2ccc(Cl)cc2)c2snc(-c3cccc(F)c3)c2N1 (stereo not given) | >4 | 16.5 | >4 | >4 | solubility [18]: Insoluble |
| O=C1CC(c2ccc(F)cc2)c2snc(-c3cccc(F)c3)c2N1 (stereo not given) | 4 |  | >4 | 1 | Activity (Paracentrotus lividus [17]): Active |
| COc1cccc(C2CC(=O)Nc3c(-c4cccc(F)c4)nsc32)c1 (stereo not given) | 1 to 4 | 9.4 | >4 | 0.5 | solubility [18]: Insoluble |

| Structure (SMILES) | EC (Paracentrotus lividus [1]) [µM] | inhibition of growth at 10 µM [2] [%] | EC (Paracentrotus lividus [3]) [µM] | EC (Paracentrotus lividus [4]) [µM] | further results |
| --- | --- | --- | --- | --- | --- |
| COc1ccc(-c2nsc3c2NC(=O)CC3c2cccc(F)c2)cc1 (stereo not given) | 0.05 |  | 0.2 | 0.01 | IC50 [5]: > 2000 nM; GI50 [6]: 7.54 µM; IC50 [7]: > 2000 nM; IC50 [8]: > 2000 nM; IC50 [9]: > 2000 nM; IC50 [10]: 1410 nM; IC50 [11]: > 2000 nM; GI50 [12]: 4900 nM; GI50 [13]: 2960 nM; IC50 [14]: 1410 nM; IC50 [15]: 827 nM; IC50 [16]: 1940 nM |
| COc1ccc(-c2nsc3c2NC(=O)CC3c2ccc3c(c2)OCCO3)cc1 (stereo not given) | 0.05 |  | 0.5 | 0.01 | IC50 [5]: 659 nM; GI50 [6]: 1.41 µM; IC50 [7]: 1240 nM; IC50 [8]: 1360 nM; IC50 [9]: 833 nM; IC50 [10]: 349 nM; IC50 [11]: 1710 nM; GI50 [12]: 933 nM; GI50 [13]: 367 nM; IC50 [14]: 451 nM; IC50 [15]: 247 nM; IC50 [16]: 328 nM |
| O=C1CC(c2ccc(F)cc2)c2snc(-c3ccc(F)cc3)c2N1 (stereo not given) | 4 | 4.2 | >4 | 1 | solubility [18]: Insoluble |
| O=C1CC(c2ccsc2)c2snc(-c3cccc(F)c3)c2N1 (stereo not given) | 0.5 | 7.8 | 2 | 0.05 |  |
| O=C1CC(c2ccsc2)c2snc(-c3ccc(Cl)cc3)c2N1 (stereo not given) | 0.1 |  | 0.2 | 0.01 | IC50 [5]: 1150 nM; GI50 [6]: 3.01 µM; IC50 [8]: > 2000 nM; IC50 [9]: 1080 nM; IC50 [10]: 628 nM; IC50 [11]: 1630 nM; GI50 [12]: 1510 nM; GI50 [13]: 364 nM; IC50 [15]: 260 nM; IC50 [16]: 291 nM |
| COc1ccc(-c2nsc3c2NC(=O)CC3c2cc(OC)c3c(c2OC)OCO3)cc1 (stereo not given) | 0.2 |  | 1 | 0.05 |  |
| COc1ccc(/C=C\c2cc(OC)c(OC)c(OC)c2)cc1OP(=O)([O-])[O-].[Na+].[Na+] [FOSBRETABULIN DISODIUM] | 0.01 |  | 0.05 | 0.005 | IC50 [5]: 30.9 nM; IC50 [8]: 60 nM; IC50 [9]: 13.1 nM; IC50 [10]: 8.75 nM; IC50 [11]: 173 nM; GI50 [12]: 1.7 nM |
| COc1cccc(C2CC(=O)Nc3c(-c4ccc(F)cc4)nsc32)c1 (stereo not given) | 4 | 15.1 | >4 | 1 | Activity (Paracentrotus lividus [17]): Active |
| O=C1CC(c2ccc3c(c2)OCO3)c2snc(-c3ccc(F)cc3)c2N1 (stereo not given) | >4 | 11.7 | >4 | 1 |  |
| O=C1CC(c2ccc3c(c2)OCO3)c2snc(-c3cccc(F)c3)c2N1 (stereo not given) | 4 | 5.2 | >4 | 1 |  |
| O=C1CC(c2ccsc2)c2snc(-c3ccc(F)cc3)c2N1 (stereo not given) | 0.2 |  | 4 | 0.05 |  |
| COc1cc(C2CC(=O)Nc3c(-c4ccc(Cl)cc4)nsc32)cc2c1OCO2 (stereo not given) | >4 | 17.8 | >4 | 2 | solubility [18]: Insoluble |
| COc1cc(C2CC(=O)Nc3c(-c4ccccc4)nsc32)c(OC)c2c1OCO2 (stereo not given) | >4 |  | >4 | >4 |  |
| COc1cc(C2CC(=O)Nc3c(-c4ccccc4)nsc32)cc2c1OCO2 (stereo not given) | >4 | 4.6 | >4 | 4 |  |
| COc1ccc(C2CC(=O)Nc3c(-c4ccc(F)cc4)nsc32)cc1 (stereo not given) | >4 | 6.2 | >4 | 2 |  |
| O=C1CC(c2cccc(F)c2)c2snc(-c3cccc(F)c3)c2N1 (stereo not given) | >4 | 6.4 | >4 | 1 |  |
